# From ChEMBL document CHEMBL2412970, “Synthesis and anticancer activity of 2,4-disubstituted furo[3,2-b]indole derivatives” (Eur J Med Chem, 2013)
# Activity calls are given as the source filed them. The calls are words filed in the database; no cut-off is given here.
# Key:
# [1] = system: A498; experiment: Cytotoxicity against human A498 cells assessed as reduction in cell viability at 0.1 uM after 48 hrs by MTT assay relative to control; type: functional
# [2] = system: OVCAR-5; experiment: Cytotoxicity against human OVCAR5 cells after 48 hrs by sulforhodamine B assay; type: functional; conditions: OVCAR-5, 48 h
# [3] = system: A498; experiment: Cytotoxicity against human A498 cells assessed as cell shrinkage at 0.5 uM after 24 hrs by phase contrast microscopy; type: functional, cell-based
# In short: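 A498 cells were plated at 5 × 10⁵ per well and exposed to 0.5 µM for 24 h. Cell rounding and shrinkage were scored by microscopy against untreated control cells.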
# [4] = system: NCI-H460; experiment: Cytotoxicity against human NCI-H460 cells after 48 hrs by sulforhodamine B assay; type: functional; conditions: NCI-H460, 48 h
# [5] = system: MCF7; experiment: Cytotoxicity against human MCF7 cells after 48 hrs by sulforhodamine B assay; type: functional; conditions: MCF7, 48 h
# [6] = system: Hs-578T; experiment: Cytotoxicity against human Hs578T cells after 48 hrs by sulforhodamine B assay; type: functional
# [7] = system: A498; experiment: Antitumor activity against human A498 cells xenografted in BALB/cAnN.Cg-Foxn1nu/CrlNarl nude mouse assessed as suppression of tumor growth at 60 mg/kg/day, ip qd administered 5 times a week for 28 days measured every 7 days relative to control; type: functional; conditions: route intraperitoneal, read-out: TGI
# In short: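 Male nude mice (18–20 g, 4–6 weeks) were inoculated subcutaneously with A498 cells, 2 × 10⁶ per mouse in 0.1 mL PBS. Once tumors reached 100 mm³, mice were randomized and given ip doses of 30 or 60 mg/kg, 5 times per week for 4 weeks. Body weight and tumor size were recorded every 7 days over 28 days. Volume = 1/2 ([…]).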
# [8] = system: BT-549; experiment: Cytotoxicity against human BT549 cells after 48 hrs by sulforhodamine B assay; type: functional; conditions: BT-549, 48 h
# [9] = system: A498; experiment: Cell cycle arrest in human A498 cells assessed as accumulation at G0/G1 phase at 0.5 uM after 24 hrs by propidium iodide staining-based flow cytometry (reference value: 78.70 +/- 0.02%); type: functional
# [10] = system: A498; experiment: Cell cycle arrest in human A498 cells assessed as accumulation at sub-G1 phase at 0.5 uM after 24 hrs by propidium iodide staining-based flow cytometry (reference value: 0.10 +/- 0.07%); type: functional
# [11] = system: MDA-MB-231; experiment: Cytotoxicity against human MDA-MB-231 cells after 48 hrs by sulforhodamine B assay; type: functional; conditions: MDA-MB-231, 48 h
# [12] = system: UACC-257; experiment: Cytotoxicity against human UACC257 cells after 48 hrs by sulforhodamine B assay; type: functional; conditions: UACC-257, 48 h
# [13] = system: MDA-MB-468; experiment: Cytotoxicity against human MDA-MB-468 cells after 48 hrs by sulforhodamine B assay; type: functional; conditions: MDA-MB-468, 48 h
# [14] = system: T47D; experiment: Cytotoxicity against human T47D cells after 48 hrs by sulforhodamine B assay; type: functional
# [15] = system: Malme-3M; experiment: Cytotoxicity against human MALME-3M cells after 48 hrs by sulforhodamine B assay; type: functional
# [16] = system: DU-145; experiment: Cytotoxicity against human DU145 cells after 48 hrs by sulforhodamine B assay; type: functional; conditions: DU-145, 48 h
# [17] = Cytotoxicity against human H460 cells after 48 hrs by MTT assay; type: functional, cell-based; conditions: NCI-H460, 48 h
# In short: (§1)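 Cells were treated with a range of concentrations for 48 h. Viability was read by MTT: formazan was dissolved in DMSO and absorbance read at 570 nm. Untreated or 0.1% DMSO cells served as control. Data are mean from three independent experiments. HL-60, H460 and COLO 205 were kept in RPMI-1640 with 10% FBS and penicillin/streptomycin.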
# [18] = system: A498; experiment: Induction of cell cycle arrest at G2/M phase in human A498 cells assessed as increase in cyclin B1 expression at 0.5 uM after 6 hrs by Western blotting analysis; type: functional, cell-based
# In short: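 A498 cells exposed to 0.5 µM for 6, 12, 24, 36 or 48 h, then lysed on ice 30 min and spun 12 000g 20 min. Protein measured by Bradford; 20 µg per lane run on 10% SDS-PAGE, transferred to nitrocellulose, probed for cyclin B1 and CDK1, β-actin as loading control; n = 3 independent experiments.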
# [19] = system: A498; experiment: Cell cycle arrest in human A498 cells assessed as accumulation at S phase at 0.5 uM after 48 hrs by propidium iodide staining-based flow cytometry (reference value: 15.92 +/- 0.03%); type: functional
# [20] = system: HL-60; experiment: Cytotoxicity against human HL60 cells after 48 hrs by MTT assay; type: functional, cell-based; conditions: HL-60, 48 h; in short: as §1
# [21] = system: A498; experiment: Induction of apoptosis in human A498 cells assessed as increase in Apaf-1 level at 0.5 uM after 6 to 48 hrs by Western blotting analysis; type: functional, cell-based
# In short: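 A498 cells exposed for 6, 12, 24, 36 or 48 h, then washed in PBS and lysed. Lysates were held on ice for 30 min and spun at 12 000g for 20 min. Supernatant protein was measured by Bradford assay, run on 10% SDS-PAGE and transferred to nitrocellulose. Blots were probed for AIF, Endo G, Apaf-1, cytochrome c, caspase 9 and caspase 3, with β-actin as loading control; n = 3 independent experiments.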
# [22] = system: COLO 205; experiment: Cytotoxicity against human COLO205 cells after 48 hrs by sulforhodamine B assay; type: functional; conditions: COLO 205, 48 h
# [23] = system: A498; experiment: Induction of apoptosis in human A498 cells assessed as reduction in mitochondrial membrane potential at 0.5 uM after 12 to 48 hrs by JC-1 staining-based flow cytometry; type: functional, cell-based
# In short: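 A498 cells at 1 × 10⁶ cells/mL, untreated or treated for 12–48 h, were stained with JC-1 working solution for 10–15 min and analysed by flow cytometry. High-potential cells show intense red JC-1 aggregate fluorescence; loss of potential is scored as the population with reduced red fluorescence.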
# [24] = system: RXF 393; experiment: Cytotoxicity against human RXF393 cells after 48 hrs by sulforhodamine B assay; type: functional; conditions: RXF 393, 48 h
# [25] = system: PC-3; experiment: Cytotoxicity against human PC3 cells after 48 hrs by sulforhodamine B assay; type: functional; conditions: PC-3, 48 h
# [26] = system: A498; experiment: Induction of apoptosis in human A498 cells assessed as early apoptotic cells at 0.5 uM after 24 hrs by AnnexinV/FITC-propidium iodide staining-based flow cytometry (reference value: 3.9%); type: functional
# [27] = read-out: pLC50 (the source's name) (converted)
smiles,measurement,setting,value
OCc1ccc(Cn2c3ccccc3c3oc(CO)cc32)o1,Activity,[1],82.8%
same,GI50,[2],0.331 µM
same,TGI,[2]; read-out: pTGI (converted),1.2 µM
same,Activity,[3],Active
same,GI50,[4],> 100 µM
same,CC50,[4]; [27],> 100 µM
same,TGI,[4]; read-out: pTGI,> 100 µM
same,GI50,[5],9.33 µM
same,CC50,[5]; [27],> 100 µM
same,TGI,[5]; read-out: pTGI,> 100 µM
same,GI50,[6],> 100 µM
same,CC50,[6]; [27],> 100 µM
same,TGI,[6]; read-out: pTGI,> 100 µM
same,inhibition in vivo at 60 mg/kg/day,[7],80%
same,GI50,[8],3.89 µM
same,CC50,[8]; [27],> 100 µM
same,TGI,[8]; read-out: pTGI (converted),61.7 µM
same,Activity,[9],72.65%
same,Activity,[10],0.91%
same,GI50,[11],74.1 µM
same,CC50,[11]; [27],> 100 µM
same,TGI,[11]; read-out: pTGI,> 100 µM
same,GI50,[12],1.45 µM
same,CC50,[12]; [27],> 100 µM
same,TGI,[12]; read-out: pTGI (converted),4.37 µM
same,GI50,[13],0.17 µM
same,TGI,[13]; read-out: pTGI (converted),0.562 µM
same,GI50,[14],1.62 µM
same,CC50,[14]; [27],> 100 µM
same,TGI,[14]; read-out: pTGI,> 100 µM
same,GI50,[15],> 100 µM
same,CC50,[15]; [27],> 100 µM
same,TGI,[15]; read-out: pTGI,> 100 µM
same,GI50,[16],> 100 µM
same,CC50,[16]; [27],> 100 µM
same,TGI,[16]; read-out: pTGI,> 100 µM
same,IC50,[17],74.1 µM
same,Activity,[18],Active
same,Activity,[19],10.64%
same,IC50,[20],> 50 µM
same,Activity,[21],Active
same,GI50,[22],61.7 µM
same,CC50,[22]; [27],> 100 µM
same,TGI,[22]; read-out: pTGI,> 100 µM
same,Activity,[23],Active
same,GI50,[24],75.9 µM
same,CC50,[24]; [27],> 100 µM
same,TGI,[24]; read-out: pTGI,> 100 µM
same,GI50,[25],55 µM
same,CC50,[25]; [27],> 100 µM
same,TGI,[25]; read-out: pTGI,> 100 µM
same,Activity,[26],12.7%
